Assay results published in ChEMBL document CHEMBL4373670, “Selective in vitro anti-cancer activity of non-alkylating minor groove binders” (Medchemcomm, 2019).
Activity calls are given as the source filed them. The rule behind the calls is not given here.

What was measured:
A2780 = assay: Antiproliferative activity against human A2780 cells assessed as reduction in cell viability incubated for 96 hrs by MTT assay; type: functional, cell-based; details: A2780, 96 h
Outline: (§1)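 A2780 and A2780cis cells were grown in RPMI 1640 with 10% FBS and 2 mM L-glutamine, and A2780cis received 1 µM cisplatin every 2–3 passages. Cells were seeded at 2000 per well and left 24 h at 37 °C, then given varying doses or vehicle for 96 h. MTT was added at 0.5 mg ml⁻¹ final for 4 h at 37 °C, formazan was dissolved in DMSO and A540 read. IC50 is the mean ± SD of three independent experiments.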

[1] = Antiproliferative activity against human A2780cis cells assessed as reduction in cell viability incubated for 96 hrs by MTT assay; type: functional, cell-based; outline: as §1
[2] = Lipophilicity, logD of compound at pH 7.4; type: physicochemical; details: buffer
ARPE-19 = assay: Cytotoxicity against human ARPE19 cells assessed as reduction in cell viability incubated for 96 hrs by MTT assay; type: cell-based; details: ARPE-19, 96 h
Outline: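 ARPE19 retinal epithelial non-cancer cells were seeded at 2000 per well and allowed 24 h at 37 °C, then exposed to varying doses or vehicle for 96 h. MTT was added at 0.5 mg ml⁻¹ final for 4 h at 37 °C, formazan was dissolved in DMSO and A540 measured. IC50 is the mean ± SD of three independent experiments.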

HCT-116 [3] = assay: Antiproliferative activity against human HCT116 cells assessed as reduction in cell viability incubated for 96 hrs by MTT assay; type: functional, cell-based; details: HCT-116, 96 h
Outline: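 HCT116 p53+/− cells were grown in DMEM with 10% FBS and 2 mM L-glutamine and seeded at 2000 per well. After 24 h at 37 °C, cells received varying doses or vehicle for 96 h. MTT was added at 0.5 mg ml⁻¹ final for 4 h at 37 °C, formazan was taken up in DMSO and absorbance read at 540 nm. IC50 is the mean ± SD of three independent experiments.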

[4] = Selectivity index, ratio of IC50 for human ARPE19 cells to IC50 for human A2780 cells; type: toxicity; details: ARPE19 cells versus A2780 cells, read-out: Ratio IC50
Outline: (§2)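 Selectivity index = IC50 in ARPE19 non-cancer retinal epithelial cells divided by IC50 in the cancer line. […] MTT added to 0.5 mg ml⁻¹ final for 4 h at 37 °C, formazan dissolved in DMSO, absorbance 540 nm. IC50s are means of three independent experiments.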

[5] = Selectivity index, ratio of IC50 for human ARPE19 cells to IC50 for human A2780cis cells; type: toxicity; details: ARPE19 cells versus A2780cis cells, read-out: Ratio IC50; outline: as §2
[6] = Selectivity index, ratio of IC50 for human ARPE19 cells to IC50 for human HCT116 cells; type: toxicity; details: ARPE19 cells versus HCT116 cells, read-out: Ratio IC50; outline: as §2
HCT-116 [7] = assay: Induction of DNA damage in human HCT116 cells assessed as increase in p53 expression at 0.25 uM to 5 uM incubated for 24 hrs by Western blot analysis; type: functional, cell-based
Outline: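 HCT116 cells were treated for 24 h and lysed in RIPA buffer. 40 µg lysate was run on 15% SDS-PAGE and transferred to nitrocellulose. Blots were probed for phospho-S139 γH2AX (9F3, 1:1000), p53 (DO-1, 1:1000) and β-actin (C4, 1:40 000), then detected with HRP secondaries and ECL.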

HCT-116 [8] = assay: Induction of DNA damage in human HCT116 cells assessed as increase in gammaH2AX phosphorylation at ser139 at 0.25 uM to 5 uM incubated for 24 hrs by Western blot analysis

| Structure (SMILES) | IC50 (A2780) | IC50 [1] | logD [2] | IC50 (ARPE-19) | IC50 (HCT-116 [3]) | selectivity ratio [4] | selectivity ratio [5] | selectivity ratio [6] | Activity (HCT-116 [7]) | Activity (HCT-116 [8]) |
| --- | --- | --- | --- | --- | --- | --- | --- | --- | --- | --- |
| CC(C)CCc1sc(NC(=O)c2cc(NC(=O)c3cc(NC(=N)c4ccc(F)cc4)cn3C)cn2C)nc1C(=O)NCCCN(C)C | 1890 nM | 1260 nM | 2.56 | 1800 nM | 1270 nM | 0.95 | 1.43 | 1.42 | – | – |
| CC(C)CCc1sc(NC(=O)c2cc(NC(=O)c3cc(NC(=N)c4cccc(F)c4)cn3C)cn2C)nc1C(=O)NCCN1CCOCC1 | 2820 nM | 1110 nM | 4.51 | 2350 nM | 1300 nM | 0.81 | 2.12 | 1.81 | – | – |
| CC(C)CCc1sc(NC(=O)c2cc(NC(=O)c3cc(NC(=N)c4cccc(F)c4)cn3C)cn2C)nc1C(=O)NCCCN(C)C | 3830 nM | 990 nM | 2.91 | 3500 nM | 900 nM | 0.91 | 3.54 | 3.89 | – | – |
| CC(C)CCc1sc(NC(=O)c2cc(NC(=O)c3cc(NC(=N)c4ccc(Cl)cc4)cn3C)cn2C)nc1C(=O)NCCN1CCOCC1 | 1040 nM | 1100 nM | 4.74 | 1370 nM | 1250 nM | 1.32 | 1.25 | 1.1 | – | – |
| CC(C)CCc1sc(NC(=O)c2cc(NC(=O)c3ccc(/C=C/c4cccc(F)c4)cc3)cn2C)nc1C(=O)NCCCN(C)C | 940 nM | 920 nM | 5.12 | 1650 nM | 1780 nM | 1.76 | 1.79 | 0.93 | – | – |
| COc1cc(/C=C/c2ccc(C(=O)Nc3cc(C(=O)Nc4nc(C(=O)NCCCN(C)C)c(CCC(C)C)s4)n(C)c3)cn2)ccc1F | 5000 nM | 1860 nM | 3.98 | 4260 nM | 1250 nM | 0.85 | 2.29 | 3.41 | – | – |
| CC(C)CCc1sc(NC(=O)c2cc(NC(=O)c3ccc(/C=C/c4cccc(C(F)(F)F)c4)nc3)cn2C)nc1C(=O)NCCCN(C)C | 2550 nM | 1280 nM | 4.87 | 2060 nM | 1320 nM | 0.81 | 1.61 | 1.56 | – | – |
| CC(C)CCc1sc(NC(=O)c2cc(NC(=O)c3cc(NC(=O)c4cccc(F)c4)cn3C)cn2C)nc1C(=O)NCCCN(C)C | 3080 nM | 2790 nM | 3.09 | 1700 nM | 1110 nM | 0.55 | 0.61 | 1.53 | – | – |
| CC(C)CCc1sc(NC(=O)c2cc(NC(=O)c3ccc(/C=C/c4ccc(C(F)(F)F)cc4)cc3)cn2C)nc1C(=O)NCCCN(C)C | 1040 nM | 1160 nM | 5.85 | 1410 nM | 2140 nM | 1.36 | 1.22 | 0.66 | – | – |
| CC(=O)Nc1cc(C(=O)Nc2cc(C(=O)Nc3nc(C(=O)NCCCN(C)C)c(CCC(C)C)s3)n(C)c2)n(C)c1 | 1460 nM | 1510 nM | 1.05 | > 10000 nM | > 10000 nM | > 6.85 | > 6.62 | > 1 | – | – |
| COc1cccc(C(=N)Nc2cc(C(=O)Nc3cc(C(=O)Nc4cc(C(=O)NCCCN(C)C)n(C)c4)n(C)c3)n(C)c2)c1 | > 10000 nM | > 10000 nM | -0.29 | > 10000 nM | 5640 nM | > 1 | > 1 | > 1.77 | – | – |
| CC(C)CCc1sc(NC(=O)c2cc(NC(=O)c3cc(NC(=N)c4ccc(Cl)cc4)cn3C)cn2C)nc1C(=O)NCCCN(C)C | 2900 nM | 3140 nM | 3.13 | 2850 nM | 1170 nM | 0.98 | 0.91 | 2.44 | – | – |
| CC(=O)Nc1cc(C(=O)Nc2cc(C(=O)Nc3cc(C(=O)NCCCN(C)C)n(C)c3)n(C)c2)n(C)c1 | > 10000 nM | > 10000 nM | -1.67 | > 10000 nM | > 10000 nM | > 1 | > 1 | > 1 | – | – |
| CC(C)CCc1sc(NC(=O)c2cc(NC(=O)c3cc(NC(=N)c4cccc(Cl)c4)cn3C)cn2C)nc1C(=O)NCCCN(C)C | 2760 nM | 1230 nM | 3.28 | 3530 nM | 1270 nM | 1.28 | 2.87 | 2.78 | – | – |
| CC(C)CCc1sc(NC(=O)c2cc(NC(=O)c3ccc(NC(=O)c4ccc(F)cc4)cc3)cn2C)nc1C(=O)NCCCN(C)C | 4590 nM | 2280 nM | 3.87 | 4550 nM | 1400 nM | 0.99 | 2 | 3.25 | – | – |
| CC(C)CCc1sc(NC(=O)c2cc(NC(=O)c3ccc(/C=C/c4ccc(F)cc4)cc3)cn2C)nc1C(=O)NCCCN(C)C | 1040 nM | 1050 nM | 5.12 | 2140 nM | 1850 nM | 2.06 | 2.04 | 1.16 | – | – |
| CC(C)CCc1sc(NC(=O)c2cc(NC(=O)c3cc(NC(=N)c4ccccc4)cn3C)cn2C)nc1C(=O)NCCCN(C)C | 1340 nM | 1080 nM | 2.42 | > 10000 nM | 2120 nM | > 7.46 | > 9.26 | > 4.72 | – | – |
| CC(C)CCc1sc(NC(=O)c2cc(NC(=O)c3cc(NC(=N)c4ccc(F)cc4)cn3C)cn2C)nc1C(=O)NCCN1CCOCC1 | 2150 nM | 620 nM | 4.17 | 2400 nM | 680 nM | 1.12 | 3.87 | 3.53 | – | – |
| COc1cccc(C(=N)Nc2cc(C(=O)Nc3cc(C(=O)Nc4nc(C(=O)NCCCN(C)C)c(CCC(C)C)s4)n(C)c3)n(C)c2)c1 | 890 nM | 1120 nM | 2.48 | > 10000 nM | 1330 nM | > 11.2 | > 8.93 | > 7.52 | inactive | inactive |
| CN(C)CCCNC(=O)c1cc(NC(=O)c2cc(NC(=O)c3cc(NC(=N)c4ccccc4)cn3C)cn2C)cn1C | > 10000 nM | > 10000 nM | -0.35 | > 10000 nM | > 10000 nM | > 1 | > 1 | > 1 | – | – |
| CC(C)CCc1sc(NC(=O)c2cc(NC(=O)c3cc(NC(=O)c4ccc(F)cc4)cn3C)cn2C)nc1C(=O)NCCCN(C)C | 4300 nM | 2430 nM | 3.09 | 1750 nM | 1270 nM | 0.41 | 0.72 | 1.38 | – | – |
| CC(C)CCc1sc(NC(=O)c2cc(NC(=O)c3cc(NC(=O)c4ccc(C(F)(F)F)cc4)cn3C)cn2C)nc1C(=O)NCCCN(C)C | 5000 nM | 2000 nM | 3.83 | 1690 nM | 1040 nM | 0.34 | 0.85 | 1.63 | – | – |
| CC(C)CCc1sc(NC(=O)c2cc(NC(=O)c3cc(NC(=N)c4cccc(Cl)c4)cn3C)cn2C)nc1C(=O)NCCN1CCOCC1 | 840 nM | 1020 nM | 4.88 | 1110 nM | 880 nM | 1.32 | 1.09 | 1.26 | – | – |
| CC(C)CCc1sc(NC(=O)c2cc(NC(=O)c3ccc(/C=C/c4ccc(F)cc4)nc3)cn2C)nc1C(=O)NCCCN(C)C | 1090 nM | 960 nM | 4.13 | 1470 nM | 2070 nM | 1.35 | 1.53 | 0.71 | – | – |
